# Assay outcomes deposited in PubChem BioAssay by Broad Institute.
# An excerpt weighted towards active compounds, which were near 1.7% of everything screened.
# AI-2 QS modul – Vibrio harveyi AI-2 quorum sensing modulation | 0.4% of 300,000 active | activity change, % at 7.5 µM | Vibrio harveyi JMH597 AI-2 luminescence/OD600 ratio, 9 h; hits give low values; strain lacks LuxN and CqsS sensors; 0 = neutral-control median; in the data active means activity change below about -75%, passing the limit was not always enough; inconclusive means no clear call, values can overlap the other calls;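 further: luminescence divided by OD600 gain over 9 h not by final OD600 alone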
# CAL PDZ FP-1 – inhibitors of human CAL PDZ peptide binding; Q9HD26; purified CAL PDZ, TMR-peptide fluorescence polarization, 1 h; inhibition, % at 24.9 µM; 0.92% of 300,000 active;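 active means mean inhibition of at least 30% with at least half of replicates also reaching 30%; inconclusive means no clear call, values can overlap the other calls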;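 further: 0% = DMSO neutral control and 100% = excess unlabeled competitor peptide PRC23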
# ARNT TACC3 PPI – ARNT/TACC3 interaction disruption; 0.66% of 390,000 active; Q9Y6A5; AlphaScreen His-ARNT PAS-B/GST-TACC3 binding, luminescence; TACC3 fragment carries E629A point mutation; inhibition, % at 9.99 µM; AID 623870;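 active means mean inhibition of replicates at least 50% and at least half of replicates each reaching 50%; inconclusive means half or more replicates reach 50% but mean below 50%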;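 further: 0% = complete ARNT plus TACC3 wells and 100% = ARNT alone without TACC3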
# Rce1 inhib – yeast Ras-converting enzyme inhibition; yeast membranes, quenched prenylated peptide cleavage fluorescence; Q03530; AID 2563; calls only; 0.27% of 290,000 active;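 active means fall in fluorescence gain of 50% or more versus controls, with final raw signal at or below 3038400; inconclusive means same 50% fall but final raw signal above 3038400; inactive means fall in fluorescence gain under 50%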;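 further: plate controls were neutral control wells for no effect and wells lacking membranes for full effect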
# Target sequence (Q03530 whole entry, looked up): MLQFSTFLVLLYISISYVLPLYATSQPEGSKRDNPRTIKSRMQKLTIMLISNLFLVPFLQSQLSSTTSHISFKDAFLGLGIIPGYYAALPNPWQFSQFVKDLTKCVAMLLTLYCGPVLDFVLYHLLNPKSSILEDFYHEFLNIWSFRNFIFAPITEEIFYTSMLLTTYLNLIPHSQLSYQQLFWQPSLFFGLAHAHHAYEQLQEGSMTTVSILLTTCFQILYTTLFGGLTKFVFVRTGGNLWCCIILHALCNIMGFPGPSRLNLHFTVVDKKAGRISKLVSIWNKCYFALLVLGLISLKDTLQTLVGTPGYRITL
# CAL PDZ FP-2 – blocks peptide binding to human CAL PDZ domain | 0.02% of 330,000 active | purified CAL PDZ, TMR-peptide fluorescence polarization, 1 h | inhibition, % at 20 µM;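 active means highest replicate inhibition of at least 40%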;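 further: plate controls were DMSO neutral control wells for no effect and unlabeled competitor peptide control wells for full effect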
#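 Control set: unlabelled peptide and DMSO controls / Material: purified CerCALP PDZ construct / Timing: 1 h incubation at room temperature before polarization reading / Doses: 20 µM, one dose / Detection: fluorescence polarization (mP)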
# * = called active by the depositor; i = inactive; u = inconclusive; x = no result shown; + = active, no number.
SMILES,AI-2 QS modul,CAL PDZ FP-1,ARNT TACC3 PPI,Rce1 inhib,CAL PDZ FP-2
CNC(=S)N1CCn2cccc2C1c1cccnc1 (centres undefined),37,78*,0,i,7
CCN(CC)C(=O)c1ccc2c(c1)C1C=CCC1C(C(=O)O)N2 (centres undefined),23,1,13*,i,2
FC(F)(F)c1ccccc1CCN1CCNCC1,-8,33*,-4,i,1
CN(C)C1=C(C#N)C(c2ccccc2)=NP(N(C)C)(N(C)C)=N1,22,-3,-2,i,-2
CCOc1cc(-c2nc3c(C)cccn3c2NCC2CCCO2)ccc1O (centres undefined),-5,-2,-2,+,0
O=C(COc1ccccc1)N1CCN(C/C=C/c2ccccc2)CC1,-1,-3,2,x,-1
O=C(N/N=C/C1C(=O)NC(=S)N(c2ccccc2)C1=O)c1cc(Br)c(O)c(Br)c1 (centres undefined),27,4,65*,i,x
COc1ccc(-c2cc(=NCCCCCC(=O)O)c3cc(C)ccc3o2)cc1,23,0,61*,u,-2
CCc1nc2ccc(N3CCN(C)CC3)cc2nc1CC,38,49*,-4,i,-2
O=C(CN1C2CCC1CC(O)(c1cccnc1)C2)Nc1ccc2c(c1)OCO2 (centres undefined),11,4,6,i,1
Cc1ccc(-c2nc3ccc(C)cn3c2CC(=O)N(C)C)cc1,7,-7,4,+,-1
COc1cccc(CN2CCNCC2)c1OC,-1,90*,0,i,15
Cc1ccc(-c2cc(-c3ccc(C)cc3)[n+](-c3ccccc3)c(-c3ccc(C)cc3)c2)cc1,-8,1,7,+,-2
CC(NC(=O)Cc1cccc2ccccc12)C(=O)N1CCC(=O)CC1 (centres undefined),11,47*,3,i,0
O=[N+]([O-])c1cc(Cl)c(O)c(-[n+]2c(-c3ccccc3)cc(-c3ccccc3)cc2-c2ccccc2)c1,43,1,x,i,x
CCOc1ccccc1N=C1SCCCN1C,4,x,-14,i,0
COc1ccc2c3c([nH]c2c1)C(C)NCC3 (centres undefined),8,-3,27,i,5
COc1ccc(O)c2c(=O)c3c(OC)cc4c(c3oc12)C1C=COC1O4 (centres undefined),3,1,-10,i,1
CCN1C[C@]2(OC(=O)c3ccccc3NC(C)=O)CCC(OC)C34C5C[C@H]6C(OC)[C@]5(O)[C@](O)(C[C@@H]6OC)C(C[C@@H]32)[C@H]14 (some centres undefined),10,0,4,i,-2
CCCCNC(=S)N1CCn2cccc2C1c1cccnc1 (centres undefined),22,1,0,i,0
COCCCn1c(N)c(C(=O)NCc2ccco2)c2nc3ccccc3nc21,7,x,18,+,-1
O=C(c1ccc2c(c1)N(Cc1ccc(F)cc1)CCS2)N1CCC2(CC1)OCCO2,32,1,3,i,-1
CSc1ncc(CN2CCCC(C(=O)c3cccc(Cl)c3)C2)cn1 (centres undefined),0,48*,3,i,0
O=C(Nc1ccc(Cl)cc1)OC1CN2CCC1CC2 (centres undefined),22,48*,1,i,-1
CN(C)C1=NC(N(C)C)=NP(N(C)C)(N(C)C)=N1,6,35*,-10,i,-2
SMILES,AI-2 QS modul,CAL PDZ FP-1,ARNT TACC3 PPI,Rce1 inhib,CAL PDZ FP-2
O=C1Nc2ccccc2C(c2ccccc2)=NC1O (centres undefined),14,-5,-20,i,x
Cc1ccc(-c2cc(-c3ccccc3)cc(-c3ccccc3)[n+]2-c2ccccc2)cc1,19,-2,5,+,1
O=[N+]([O-])c1ccc(C[n+]2c(-c3ccccc3)cc(-c3ccccc3)cc2-c2ccccc2)cc1,11,0,x,+,0
c1ccc(-c2cc(-c3ccccc3)[n+](-c3ccccc3)c(-c3ccccc3)c2)cc1,25,-11,1,i,-1
CCN(CC)C(=O)c1ccc2c(c1)C1C(Cl)C(Sc3ccccc3[N+](=O)[O-])CC1C(C(=O)O)N2 (centres undefined),53,-4,35,i,-3
COc1ccc(C(O)C(C)NC(C)C(O)c2ccc(OC)cc2)cc1 (centres undefined),27,x,x,i,x
COCCNC(=O)c1c(N)n(Cc2ccco2)c2nc3ccccc3nc12,23,-3,-26,i,0
CCCCCC(=O)N[C@@H](c1ccccc1)[C@@H](O)C(=O)O[C@H]1C[C@@]2(O)[C@@H](OC(=O)c3ccccc3)C3[C@](C)(C(=O)[C@H](O)C(=C1C)C2(C)C)[C@@H](OC1OCC(O)C(O)C1O)C[C@H]1OC[C@@]31OC(C)=O (some centres undefined),-4,4,57*,i,-1
COC(=O)[C@@H]1[C@@H](CO)[C@@H]2Cn3c(ccc(-c4ccccc4F)c3=O)[C@H]1N2Cc1ccccc1,x,x,+,x,x
CC(=O)N1CCCSC1=Nc1ccccc1,8,58*,-18,i,-1
CC(C)(C)C(=O)N1Cc2cnnn2-c2ccccc2C1C#N (centres undefined),x,-11,4,x,1
COc1ccc2nc(/N=C/c3c(O)n(-c4cccc(Cl)c4)c(=O)[nH]c3=O)sc2c1,25,-4,79*,i,x
CCN(CC)C(=O)c1ccc(NC(=S)NC(=O)CCc2ccccc2)cc1,28,10,2,i,0
CCCCCCn1c(=O)c(C(=O)Nc2nc(CC(=O)OCC)cs2)c(O)c2ccccc21,8,-6,-10,i,-1
C[C@@H]1CN([C@H](C)CO)C(=O)CCCn2nncc2CO[C@@H]1CN(C)C(=O)Oc1cccc2ccccc12,x,x,-2,x,x
Cc1cc(OCC(=O)N2CCC(C(=O)O)(c3ccccc3)CC2)c2c(C)cc(=O)oc2c1,17,4,6,x,-1
COc1ccc2c(c1)C13CCN(C)C(C2)C1CCC1(C3)OCCO1 (centres undefined),x,-4,-2,x,-1
COc1ccc(-c2nc(CSCC(=O)N3CCC4(CC3)OCCO4)c(C)o2)cc1OC,16,-5,-1,i,-3
Cc1ccnc(-n2c(-c3ccco3)nc3ccccc3c2=O)c1,18,2,-12,+,1
CN1C(=O)c2ccccc2NC(=O)[C@]12O[C@@H]2c1ccccc1,-4,2,3,+,0
CCCN(CCC)C(=O)Cc1c(-c2ccc(Cl)cc2)nc2c(Cl)cc(Cl)cn12,x,1,-2,x,0
N#CSCC(=O)N1c2ccccc2CCc2ccccc21,-76*,0,x,i,1
COC(=O)C1=C(c2ccc3ccccc3c2)C[C@@H]2CC[C@H]1N2C(=O)NC(C)C,x,5,3,x,0
CCC(=O)c1ccc(OCC(=O)N2CCN(CC(=O)Nc3ccccc3C(F)(F)F)CC2)cc1,x,1,-1,x,-1
Cn1ncnc2c(=O)n(C)c(=O)nc1-2,-81*,-3,39,i,-3
CC(C)(C)C(=O)O[C@H]1CC[C@@]2(C)C(=CC(=O)C3C2CC[C@]2(C)C(=O)CCC32)C1 (some centres undefined),x,85*,-3,x,0
CCN1CCN(c2ccc(N)cc2C)CC1,13,0,48*,i,2
